Results from different studies.
Each line is one published result; the experiments were not run side by side. pIC50: −log10 of the molar value.
Organism: Plasmodium falciparum
Read-out: parasite growth

| SMILES | method | strain | time | setting | endpoint | value |
| --- | --- | --- | --- | --- | --- | --- |
| CN1CCC(NCc2cccc(-c3ccc(S(=O)(=O)NCc4ccccc4)cc3)c2)CC1 | SYBR Green | – | – | blood stage | pIC50 | 6.23 |
| NCCCCNc1nc2cc(Cl)ccc2n1Cc1ccccc1 | – | NF54 | – | blood stage | pIC50 | 5.87 |
| Fc1cc(F)cc(-c2nc3c(N4CCC(CN5CCN(CC(F)(F)F)CC5)CC4)nccc3[nH]2)c1 | – | NF54 | – | blood stage | pIC50 | > 7.00 |
| Clc1ccc2c(nc(N3CCNCC3)n2Cc2ccccc2)c1Cl | – | NF54 | – | blood stage | pIC50 | 7.26 |
| CCN(CC)CCCC(C)Nc1ccnc2cc(Cl)ccc12 (centres unmarked) | LDH | – | – | – | pIC50 | 6.69 |
| O=C(Nc1ccc2c(c1)B(O)OC2)Nc1ccc(F)c(C(F)(F)F)c1 | – | NF54 | – | blood stage | pIC50 | 5.51 |
| CC(=O)Nc1ccc(-c2ccc3ncc4c(c3c2)n(-c2cccc(C(F)(F)F)c2)c(=O)n4C)cn1 | resazurin | 3D7 | – | gametocyte | pIC50 | > 7.00 |
| CCN(CC)CCCC(C)Nc1ccnc2cc(Cl)ccc12 (centres unmarked) | – | D10 | 72 h | – | pIC50 | 7.70 |
| O=C(O)c1cc(-c2ccc(Br)cc2)nc2ccc(Cl)cc12 | SYBR Green | – | – | blood stage | pIC50 | 4.22 |
| O=C(Nc1c(F)cccc1C(=O)O)c1cccc(-c2ccccc2)c1 | resazurin | NF54 | 48 h | gametocyte | pIC50 | < 5.00 |
| Cc1ccc2c(c1C)NC(=O)[C@]21NN=C(c2ccccc2)S1 | SYBR Green | – | – | blood stage | pIC50 | 6.02 |
| Clc1ccc2c(nc(N3CCNCC3)n2Cc2ccccc2)c1Br | – | NF54 | – | blood stage | pIC50 | 7.15 |
| N=C(N)NCCCCC(=O)Nc1cc(C(F)(F)F)cc(NC(=O)c2cc(C(=O)Nc3cc(C(F)(F)F)cc(NC(=O)CCCCNC(=N)N)c3O[C@@H]3CCNC3)ncn2)c1O[C@@H]1CCNC1 | SYBR Green | – | – | blood stage | pIC50 | 6.17 |
| CCN(CC)CCCC(C)Nc1ccnc2cc(Cl)ccc12 (centres unmarked) | – | NF54 | – | blood stage | pIC50 | 8.38 |
| O=C1C(O)=C([C@H]2CC[C@H](c3ccc(Cl)cc3)CC2)C(=O)c2ccccc21 | – | 3D7 | 72 h | blood stage | pIC50 | 9.40 |
| C/C=C/C=C/C=C/c1c(O)cc(CC=C(C)C)c(O)c1C=O | – | W2 | 72 h | drug-resistant strain, blood stage | IC50 | 1.1 µg/mL |
| C#CCCCCCCCCC=CCC(O)CC(O)CO (centres unmarked) | – | D6 | – | blood stage | IC50 | > 47.6 µg/mL |
| COc1cccc2c(=O)c(C)c(-c3ccc(Cc4ccc(OC(F)(F)F)cc4)cc3)[nH]c12 | – | 3D7 | – | blood stage | pIC50 | < 6.46 |
| Cc1cccc(C(=O)O)c1NC(=O)c1cccc(-c2ccccc2)c1 | resazurin | NF54 | 48 h | gametocyte | pIC50 | 6.18 |
| CC[C@@H](C)[C@H]1O[C@@H](c2c(O)c(-c3ccccc3)cn(O)c2=O)[C@H](C)C[C@@H]1C | – | D6 | 72 h | blood stage | IC50 | 0.33 µg/mL |
| CN1CCN(C2CCN(c3nccc4[nH]c(-c5ccc(F)c(C(F)(F)F)c5)nc34)CC2)CC1 | – | NF54 | – | blood stage | pIC50 | > 7.00 |

| SMILES | method | strain | time | setting | endpoint | value |
| --- | --- | --- | --- | --- | --- | --- |
| NCCNc1nc2cc(Cl)ccc2n1Cc1ccccc1 | – | NF54 | – | blood stage | pIC50 | 6.61 |
| CCN(CC)CCCC(C)Nc1ccnc2cc(Cl)ccc12 (centres unmarked) | – | D6 | – | blood stage | IC50 | 0.016 µg/mL |
| O=C(O)/C=C/C=C/c1cccc(Oc2cc(Cl)cc(Cl)c2)c1 | SYBR Green | – | – | blood stage | pIC50 | 4.27 |
| CCN(CC)CCCC(C)Nc1ccnc2cc(Cl)ccc12 (centres unmarked) | – | D6 | 72 h | blood stage | IC50 | 0.016 µg/mL |
| C[C@@H](c1cc(Cl)cc(Cl)c1)N(C)c1ncc2c(N)nc(N)nc2n1 | SYBR Green | – | – | blood stage | pIC50 | 5.09 |
| CCCCCCCCCCCCCC(O)CC(O)CO (centres unmarked) | – | D6 | – | blood stage | IC50 | 28.2 µg/mL |
| C[C@@H]1CC[C@H]2[C@@H](C)C(=O)O[C@@H]3O[C@@]4(C)CC[C@@H]1[C@]32OO4 | – | W2 | – | drug-resistant strain, blood stage | IC50 | 0.009 µg/mL |
| C[C@@H]1CN(c2nc3cc(Cl)ccc3n2Cc2ccccc2)C[C@H](C)N1 | – | NF54 | – | blood stage | pIC50 | 6.67 |
| Cc1ccc(-c2ccccc2C(=O)Nc2c(C)cccc2C(=O)O)cc1 | – | NF54 | 48 h | blood stage | pIC50 | < 5.00 |
| CC1=C(C)C(c2ccc[nH]2)=NC1=Cc1ccc(CCCCCCCCCC(C)O)[nH]1 (centres unmarked) | – | D6 | – | blood stage | pIC50 | 5.96 |
| O=C(Nc1cc(F)ccc1C(=O)O)c1ccc(-c2ccccc2)cc1 | resazurin | NF54 | 48 h | gametocyte | pIC50 | 6.98 |
| C[C@@]12CC[C@@H](O)[C@]3(C)C4=CC(=O)OCC4=C[C@@H](OC1=O)C23 (some centres unmarked) | – | D6 | 72 h | blood stage | IC50 | 0.9 µg/mL |
| FC(F)(F)c1ccc(CNCCNc2nc3cc(Cl)ccc3n2Cc2ccccc2)cc1 | – | NF54 | – | blood stage | pIC50 | 5.56 |
| CCOc1ccc(-c2nc(CNCCc3ccc(F)cc3)cs2)cc1 | SYBR Green | – | – | blood stage | pIC50 | 4.77 |
| Fc1ccc(-c2nc3c(N4CCCN(CC5CC5)CC4)nccc3[nH]2)cc1F | – | NF54 | – | blood stage | pIC50 | 7.70 |
| FC(F)(F)c1ccc2c(c1)nc(N1CCNCC1)n2Cc1ccccc1 | – | NF54 | – | blood stage | pIC50 | 6.51 |
| O=C(O)c1ccc(-n2nc(-c3ccccc3O)nc2-c2ccccc2O)cc1 | SYBR Green | – | – | blood stage | pIC50 | 4.32 |
| Clc1ccc2c(c1)nc(NCCN1CCOCC1)n2Cc1ccccc1 | – | NF54 | – | blood stage | pIC50 | 5.07 |
| C[C@@H]1CC[C@H]2[C@@H](C)C(=O)O[C@@H]3O[C@@]4(C)CC[C@@H]1[C@]32OO4 | – | W2 | 72 h | drug-resistant strain, blood stage | IC50 | 0.0038 µg/mL |
| COC1=CC(c2ccc[nH]2)=NC1=Cc1ccc(CCCCCCCCCCCCO)[nH]1 | – | D6 | – | blood stage | pIC50 | 7.42 |
